This is a sample that favours compounds with a hit; in the whole collection about 4.2% have one here.
Autophagy mod: alters autophagy in cells. AID 463193. 190,000 tested, 0.98% active. calls only at 10 µM (by protocol). MEF GFP-LC3 puncta imaging; test concentration mostly 10 µM;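 active = percentage of spot-positive cells more than 3 SD above its plate mean, without a fluorescence outlier flag or 80% toxicity; inconclusive = no clear call, values can overlap the other calls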
SKKanGAS inh: SKKanGAS growth inhibition; S. pyogenes SKKanGAS, kanamycin growth, BacTiter-Glo, 6 h; inhibition, % at 7.5 µM; 300,000 tested, 1.3% active; AID 1662;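 active = mean replicate score, as percent of positive control median, at least 50; inconclusive = mean below 50 but one replicate at or above 50; inactive = mean and every replicate below 50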;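 also: strain carries kanamycin resistance gene driven by streptokinase promoter and grows in 40 µg/ml kanamycin; loss of luminescence reflects streptokinase promoter inhibition or plain growth inhibition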
Rad51 HR inh: Rad51 (human) homologous recombination inhibition; Q06609; hRad51 DNA strand exchange, fluorescence dequenching; AID 1385; inhibition, % at 10 µM; 200,000 tested, 0.085% active;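 active = inhibition above 40% at the single screening dose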
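Assay system: Human Rad51 nucleoprotein filaments preassembled on unlabelled ssDNA | Reagent: Donor/quencher-labelled 47-bp dsDNA substrate | Doses: One concentration, 10 µM final | Times: 37 °C 15-min filament assembly, 30-min compound preincubation, 15-min exchange | Technique: Fluorescein emission 520 nm, excitation 485 nm | Benchmarks: Plate control and blank wells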
Insulin prom up: MIN6 insulin promoter up-regulation; MIN6 insulin promoter-GFP reporter, high-content imaging; hits give high values; z-score at 5 µM; 190,000 tested, 0.3% active; AID 1625;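 active = z-score above 3 at 5 µM with at least 500 cells counted in the well; inconclusive = wells under 500 cells, flagged as cytotoxic or low count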
WT yeast gro inh: growth inhibition of WT yeast, mitochondrial fusion screen | 190,000 tested, 2.1% active | inhibition, % at 10 µM | mitochondrial fusion phenotypic screen, WT strain; in the data active = inhibition above about 58%; tested in S. cerevisiae
KCC2 mod: modulates chloride dependent transport by human KCC2. B-score of Tl+ flux slope (higher = more flux/activation; lower = inhibition) at 10 µM. 190,000 tested, 2.2% active. AID 1456. KCC2 cells, thallium flux FluoZin-2 fluorescence;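 active = thallium flux slope and its plate-corrected score both differing from the plate sample mean at a set confidence after two filtering rounds, in either direction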;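 also: slope of fluorescence scaled to starting intensity during 10 to 20 s after thallium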
Target sequence (Q9H2X9 whole entry, looked up): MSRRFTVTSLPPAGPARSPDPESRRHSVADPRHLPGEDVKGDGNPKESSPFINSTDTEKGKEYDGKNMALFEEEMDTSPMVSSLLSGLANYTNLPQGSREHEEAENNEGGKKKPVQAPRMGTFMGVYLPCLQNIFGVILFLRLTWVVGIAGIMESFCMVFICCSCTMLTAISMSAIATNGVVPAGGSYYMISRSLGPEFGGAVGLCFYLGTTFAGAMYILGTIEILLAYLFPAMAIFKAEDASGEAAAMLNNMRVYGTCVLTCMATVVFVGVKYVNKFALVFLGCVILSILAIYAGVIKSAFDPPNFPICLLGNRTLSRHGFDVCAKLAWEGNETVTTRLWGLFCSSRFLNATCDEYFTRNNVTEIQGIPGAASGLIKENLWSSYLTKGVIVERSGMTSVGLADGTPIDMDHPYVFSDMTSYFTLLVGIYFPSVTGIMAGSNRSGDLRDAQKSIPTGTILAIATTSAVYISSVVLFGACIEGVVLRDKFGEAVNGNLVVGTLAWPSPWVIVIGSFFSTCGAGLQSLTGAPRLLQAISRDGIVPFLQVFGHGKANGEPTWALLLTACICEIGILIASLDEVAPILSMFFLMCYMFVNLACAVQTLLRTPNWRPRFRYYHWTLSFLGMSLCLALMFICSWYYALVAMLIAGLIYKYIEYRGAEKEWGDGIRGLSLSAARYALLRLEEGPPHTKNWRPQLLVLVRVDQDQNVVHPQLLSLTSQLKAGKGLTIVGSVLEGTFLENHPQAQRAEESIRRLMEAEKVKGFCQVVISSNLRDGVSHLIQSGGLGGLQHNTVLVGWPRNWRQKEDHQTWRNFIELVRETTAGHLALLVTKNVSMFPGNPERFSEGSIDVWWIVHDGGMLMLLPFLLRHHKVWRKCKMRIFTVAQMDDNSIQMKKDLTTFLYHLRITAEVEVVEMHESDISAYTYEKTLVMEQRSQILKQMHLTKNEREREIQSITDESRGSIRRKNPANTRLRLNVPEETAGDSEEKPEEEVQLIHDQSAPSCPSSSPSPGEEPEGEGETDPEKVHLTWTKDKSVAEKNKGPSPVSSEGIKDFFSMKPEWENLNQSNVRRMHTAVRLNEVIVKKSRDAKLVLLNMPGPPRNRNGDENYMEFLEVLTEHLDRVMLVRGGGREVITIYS
Numbers stand for hits; – = inactive; ? = inconclusive; · = no result given; + = active, no number.

SMILES	Autophagy mod	SKKanGAS inh	Rad51 HR inh	Insulin prom up	WT yeast gro inh	KCC2 mod
CC(=O)n1cc([C@H]2C=C(C(=O)NCc3ccccc3)O[C@@H](OCCCCO)C2)c2ccccc21	–	–	–	–	–	–
S=c1[nH]nc(C2CCCCC2)n1/N=C/C(Cl)=C\c1ccccc1	–	–	–	–	–	–
O=C(NC1=NCCS1)c1cccc2ccccc12	–	–	–	–	81.3	–
O=C(CSc1ccccc1)Nc1ccc2c(c1)OCCO2	·	–	·	·	·	·
Cc1ccc(C(=O)Nc2ccc3ccccc3n2)cc1	·	–	·	·	·	·
COc1ccc(C(=O)N(C)c2c(C)n(C)n(-c3ccccc3)c2=O)cc1OC	+	–	–	–	–	–
CCOc1ccc(C2CC(c3c(O)c4ccccc4oc3=O)=NN2c2ccccc2)cc1OC (stereo not drawn)	+	–	–	·	–	–
CN1/C(=C/C=C(C#N)C#N)C(C)(C)c2ccccc21	–	–	–	–	–	–
COc1ccc(C=O)cc1CSc1nnc(COc2cccc3cccnc23)o1	–	–	–	–	67	–
CC(=O)C1C(c2ccc(F)cc2)c2c(noc2C)CC1(C)O (stereo not drawn)	·	–	–	–	·	–
COC(=O)c1c(C)oc(C)c1S(=O)(=O)NC(c1ccccc1)c1ccccc1	·	–	·	–	·	–
Cc1ccc(C(=O)NC(=S)NNC(=O)COc2ccccc2C)cc1	–	118	–	–	–	31
Cc1cccc(C(=O)c2cnc3ccccc3c2-c2ccccc2)c1	–	–	–	·	62	–
Nc1ccc2nc(-c3ccc(Cl)cc3)[nH]c2c1	–	83.7	–	–	–	–
N#CC1=C(N)C(C#N)(C#N)C(c2cccnc2)C2CC(c3ccccc3)CC=C12 (stereo not drawn)	–	–	–	–	–	-2.6
CS(=O)(=O)Nc1ccc(C2=NN(S(C)(=O)=O)C(c3ccc4c(c3)OCO4)C2)cc1 (stereo not drawn)	–	–	–	–	–	–
O=C(c1ccc2oc(CCc3ccccc3)nc2c1)N1CC[C@H](O)C1	·	–	·	·	·	·
COC(=O)c1sccc1NC(=S)N1CCN(c2cc(C)ccc2C)CC1	–	–	–	–	76.6	–
Cc1ccsc1-c1nc(-c2ccccc2)c(-c2ccccc2)[nH]1	–	–	–	–	–	·
COc1ccc(-c2csc(NC(=O)c3ccc(C(C)(C)C)cc3)c2C(=O)O)cc1	·	82	·	·	·	·
CCOC(=O)Cn1nc(C)c(NC(=O)COc2ccc(OC)cc2)c1C	·	–	–	–	·	–
Cc1nn(CC(=O)NCCc2cccs2)c(=O)c2cc3ccccc3n12	·	–	·	·	·	·
O=C(NC1=NCCS1)c1cc(-c2ccccc2)nn1-c1ccccc1	·	51.3	–	·	·	·
Cc1ccccc1-c1nc2c3ccccc3nc(=S)n2[nH]1	·	94	·	·	·	·
COC(=O)c1cccc(NC(=O)c2cc3sccc3n2C)c1	–	–	–	–	–	–
SMILES	Autophagy mod	SKKanGAS inh	Rad51 HR inh	Insulin prom up	WT yeast gro inh	KCC2 mod
COC(=O)c1cc(C(=O)OC)n(Cc2ccc(C)cc2)c1C	–	–	–	–	–	–
CCNC(=S)Nc1cc(Cl)ccc1Oc1ccccc1	–	–	–	–	–	–
COc1ccc(C2C3=C(CC(C)(C)CC3=O)Oc3ncn(Cc4ccccc4)c(=N)c32)cc1 (stereo not drawn)	–	–	–	–	97.2	·
N#CC1=C(N)SC(N)=C(C#N)C1c1c(Cl)cccc1Cl	–	?	–	–	62.7	·
CC(C)c1ccc(NC(=O)NC2CCN(CC(=O)Nc3cccc4ccccc34)CC2)cc1	+	–	·	–	–	–
CCN(CC(=O)Nc1ccc(OC)c(Cl)c1)CC(=O)NC(C)C	–	–	–	–	–	–
COc1ccccc1N=c1oc2cc(O)ccc2cc1C(N)=O	–	70	–	–	–	–
Cc1oc(-c2ccccc2Cl)nc1CS(=O)CC(=O)NCCCN1CC(C)CC(C)C1 (stereo not drawn)	·	–	·	·	·	·
NC(=O)Cn1c(=O)n(CCC(=O)Nc2ccc(F)cc2)c(=O)c2sccc21	·	–	·	·	·	·
C=CCNC(=S)N/N=C/c1ccc(C(C)(C)C)cc1	–	–	–	–	76.5	–
CC(=O)c1ccc(S(=O)(=O)Oc2ccc(-c3ccc(C(=O)O)cc3)cc2)cc1	·	–	·	·	·	·
O=C(OCc1csc(-c2ccccc2)n1)c1ccccc1O	–	50	–	–	–	–
CC1CCCN(C(=O)N2c3ccccc3Sc3ccccc32)C1 (stereo not drawn)	–	–	·	–	69	–
Cc1ccc(-n2c(C)cc(C(=O)OCC(=O)N(CC(C)C)C3CCS(=O)(=O)C3)c2C)cc1 (stereo not drawn)	–	–	–	–	–	–
CCOc1ccc(C(=O)NCc2ccc3c(c2)OCO3)cc1OCC	·	–	·	·	·	·
COc1cc(Cl)cc(/C=C/c2ccc3ccccc3n2)c1OC(C)=O	–	–	–	·	60	–
O=C(CSc1ncnc2c1cnn2-c1ccc(F)cc1)NC1CCCC1	·	–	·	·	·	·
Cc1nn(Cc2ccc(F)cc2)c2sc(C(=O)Nc3ccccc3N3CCOCC3)cc12	–	–	·	–	–	–
N#Cc1c2c(c(-n3cnc4ccccc43)n3c1nc1ccccc13)CCC2	–	–	–	4.79	–	–
Cc1cc(C)nc(Nc2n[nH]c(-c3ccc(N)cc3)n2)n1	–	–	–	–	59.6	–
Cc1cccc(OCCCC(=O)Nc2ccc(S(N)(=O)=O)cc2)c1	–	·	–	·	–	–
CCC1(C)OCC(Cn2c3ccccc3c3ccccc32)O1 (stereo not drawn)	–	–	–	·	60.9	–
COc1ccc(C2=Nc3ccc(C)cc3C(c3ccccc3)N2CC(=O)NN)cc1 (stereo not drawn)	–	–	–	–	–	–
Cc1ccc(N(CC(=O)NCc2ccc(Cl)cc2)S(C)(=O)=O)cc1	·	–	·	·	·	·
Cn1nc(C(=O)NCCOc2ccccc2)c2ccccc2c1=O	–	–	–	–	–	–
Fc1ccc(CO/N=C/C2=C(Cl)c3ccccc3CC2)cc1	–	79	·	–	58	–
Cc1nc2ccc(C(=O)NCc3ccc4c(c3)OCO4)cc2s1	–	–	–	–	64.2	–

Source: PubChem (several laboratories)
